{"source": "ChEMBL document CHEMBL4130549", "about": "“Synthesis and bioactivities study of new antibacterial peptide mimics: The dialkyl cationic amphiphiles” (Eur J Med Chem, 2018)", "key": {"Staphylococcus aureus [1]": {"system": "Staphylococcus aureus", "assay": "Antibiofilm activity against Staphylococcus aureus ATCC 29213 assessed as bacterial cell viability in biofilm at 2 ug/ml after 24 hrs (reference value: 21.9 log10CFU/ml)", "type": "functional", "outline": "(§1)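 Mid-log cells at ~10⁵ CFU/mL grown stationary in 96-well plates (S. aureus in MHB for 24 h; E. coli in M9 with 0.02% casamino acids and 0.5% glycerol for 72 h). After washing, biofilms exposed 24 h at 37 °C to 2-128 µg/mL; detached with trypsin-EDTA, serially plated, viability given as log10 CFU/well against an untreated control.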"}, "Staphylococcus aureus [2]": {"system": "Staphylococcus aureus", "assay": "Antibiofilm activity against Staphylococcus aureus ATCC 29213 assessed as bacterial cell viability in biofilm at 4 ug/ml after 24 hrs (reference value: 21.9 log10CFU/ml)", "type": "functional", "outline": "as §1"}, "[3]": {"assay": "Selectivity index, ratio of HC50 for sheep RBC to MIC for Staphylococcus aureus ATCC 29213", "type": "toxicity", "conditions": "sheep red blood cells (erythrocytes), read-out: Selectivity Index", "outline": "(§2)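 HC50 from sheep RBC lysis: 5% RBC suspension exposed 1 h at 37 °C to a 5120–10 µg/mL series, with A540 of supernatant scaled to 0.1% Triton X-100. MIC by CLSI broth microdilution in cation-adjusted MHB, ~10^6 CFU/mL, 256–0.5 µg/mL, 37 °C for 16–20 h, duplicates with at least two repeats.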"}, "[4]": {"assay": "Selectivity index, ratio of HC50 for sheep RBC to MIC for Escherichia coli ATCC 25922", "type": "toxicity", "conditions": "sheep red blood cells (erythrocytes), read-out: Selectivity Index", "outline": "as §2"}, "Staphylococcus aureus [5]": {"system": "Staphylococcus aureus", "assay": "Bactericidal activity against Staphylococcus aureus ATCC 29213 assessed as time required to kill early exponential phase at 8 ug/ml by time kill assay", "type": "functional", "outline": "(§3)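 Overnight culture diluted 1:10,000 in MHB and shaken at 37 °C, 225 rpm, for 2 h (early exponential) or 5 h (late exponential), then exposed to compound at 6× and 8× MIC in tubes at 37 °C, 225 rpm. Samples (100 µL) taken at intervals, pelleted, resuspended in PBS, and ten-fold dilutions plated on MHA overnight at 37 °C for CFU/mL. Biological replicates.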"}, "Staphylococcus aureus [6]": {"system": "Staphylococcus aureus", "assay": "Bactericidal activity against Staphylococcus aureus ATCC 29213 assessed as time required to kill early exponential phase at 6 ug/ml by time kill assay", "type": "functional", "outline": "as §3"}, "Staphylococcus aureus [7]": {"system": "Staphylococcus aureus", "assay": "Bactericidal activity against Staphylococcus aureus ATCC 29213 assessed as time required to kill late exponential phase at 6 to 8 ug/ml by time kill assay", "type": "functional", "outline": "as §3"}, "Escherichia coli [8]": {"system": "Escherichia coli", "assay": "Bactericidal activity against Escherichia coli ATCC 25922 assessed as time required to kill early exponential phase at 12 to 16 ug/ml by time kill assay", "type": "functional"}, "Escherichia coli [9]": {"system": "Escherichia coli", "assay": "Bactericidal activity against Escherichia coli ATCC 25922 assessed as time required to kill late exponential phase at 12 to 16 ug/ml by time kill assay", "type": "functional"}, "Staphylococcus aureus [10]": {"system": "Staphylococcus aureus", "assay": "Antibiofilm activity against Staphylococcus aureus ATCC 29213 assessed as bacterial cell viability in biofilm at 8 ug/ml after 24 hrs (reference value: 21.9 log10CFU/ml)", "type": "functional", "outline": "as §1"}, "Staphylococcus aureus [11]": {"system": "Staphylococcus aureus", "assay": "Antibiofilm activity against Staphylococcus aureus ATCC 29213 assessed as bacterial cell viability in biofilm at 16 ug/ml after 24 hrs (reference value: 21.9 log10CFU/ml)", "type": "functional", "outline": "as §1"}, "Staphylococcus aureus [12]": {"system": "Staphylococcus aureus", "assay": "Antibiofilm activity against Staphylococcus aureus ATCC 29213 assessed as bacterial cell viability in biofilm at 32 ug/ml after 24 hrs (reference value: 21.9 log10CFU/ml)", "type": "functional", "outline": "as §1"}, "Staphylococcus aureus [13]": {"system": "Staphylococcus aureus", "assay": "Antibiofilm activity against Staphylococcus aureus ATCC 29213 assessed as bacterial cell viability in biofilm at 64 ug/ml after 24 hrs (reference value: 21.9 log10CFU/ml)", "type": "functional", "outline": "as §1"}, "Staphylococcus aureus [14]": {"system": "Staphylococcus aureus", "assay": "Antibiofilm activity against Staphylococcus aureus ATCC 29213 assessed as bacterial cell viability in biofilm at 128 ug/ml after 24 hrs (reference value: 21.9 log10CFU/ml)", "type": "functional", "outline": "as §1"}, "Escherichia coli [15]": {"system": "Escherichia coli", "assay": "Antibiofilm activity against Escherichia coli ATCC 25922 assessed as bacterial cell viability in biofilm at 2 ug/ml after 24 hrs (reference value: 25.9 log10CFU/ml)", "type": "functional", "outline": "as §1"}, "Escherichia coli [16]": {"system": "Escherichia coli", "assay": "Antibiofilm activity against Escherichia coli ATCC 25922 assessed as bacterial cell viability in biofilm at 4 ug/ml after 24 hrs (reference value: 25.9 log10CFU/ml)", "type": "functional", "outline": "as §1"}, "Escherichia coli [17]": {"system": "Escherichia coli", "assay": "Antibiofilm activity against Escherichia coli ATCC 25922 assessed as bacterial cell viability in biofilm at 8 ug/ml after 24 hrs (reference value: 25.9 log10CFU/ml)", "type": "functional", "outline": "as §1"}, "Escherichia coli [18]": {"system": "Escherichia coli", "assay": "Antibiofilm activity against Escherichia coli ATCC 25922 assessed as bacterial cell viability in biofilm at 16 ug/ml after 24 hrs (reference value: 25.9 log10CFU/ml)", "type": "functional", "outline": "as §1"}, "Escherichia coli [19]": {"system": "Escherichia coli", "assay": "Antibiofilm activity against Escherichia coli ATCC 25922 assessed as bacterial cell viability in biofilm at 32 ug/ml after 24 hrs (reference value: 25.9 log10CFU/ml)", "type": "functional", "outline": "as §1"}, "Escherichia coli [20]": {"system": "Escherichia coli", "assay": "Antibiofilm activity against Escherichia coli ATCC 25922 at 8 to 128 ug/ml after 72 hrs by crystal violet staining based assay", "type": "functional, organism-based", "outline": "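Biofilms grown in 24-well plates for about 72 h at 37 °C, treated, stained with 1.0% crystal violet, rinsed, dried, dye taken up in 95% ethanol for 1 h at room temperature, then photographed.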"}, "Staphylococcus aureus [21]": {"system": "Staphylococcus aureus", "assay": "Antibiofilm activity against Staphylococcus aureus ATCC 29213 after 24 hrs by turbidity method", "type": "functional", "outline": "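MBEC: biofilms grown 24 h at 37 °C from 1:1000-diluted exponential-phase culture; planktonic cells removed, twofold dilutions in fresh medium added for 24 h at 37 °C, then fresh medium alone for 24 h recovery. MBEC is the lowest concentration with no visible turbidity.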"}, "Escherichia coli [22]": {"system": "Escherichia coli", "assay": "Antibiofilm activity against Escherichia coli ATCC 25922 after 24 hrs by crystal violet staining method", "type": "functional", "outline": "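MBIC: twofold dilutions in MHB inoculated with 1:1000-diluted exponential-phase culture (10⁸ CFU/mL), 24 h at 37 °C. Wells rinsed, stained 10 min with 0.1% crystal violet, dye dissolved in ethanol, OD540 read; MBIC80 taken from dose–response versus untreated wells.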"}, "Escherichia coli [23]": {"system": "Escherichia coli", "assay": "Ratio of MBEC to MIC for Escherichia coli ATCC 25922 after 24 hrs", "type": "functional", "outline": "(§4)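 For MBEC, biofilms grown 24 h at 37 °C from a 1:1000 dilution of exponential-phase culture, washed, exposed 24 h to two-fold compound dilutions in fresh medium, then recovered 24 h in medium alone; MBEC is the lowest concentration with no turbidity. MIC by CLSI broth microdilution in cation-adjusted MHB, ~10^6 CFU/mL inoculum, 37 °C, 16–20 h.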"}, "Staphylococcus aureus [24]": {"system": "Staphylococcus aureus", "assay": "Ratio of MBEC to MIC for Staphylococcus aureus ATCC 29213", "type": "functional", "outline": "as §4"}, "Staphylococcus aureus [25]": {"system": "Staphylococcus aureus", "assay": "Antibacterial activity against Staphylococcus aureus ATCC 29213 after 20 serial passages measured after 16 to 20 hrs by broth microdilution method", "type": "functional, organism-based", "outline": "(§5)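 Sub-MIC serial passaging: after an initial broth microdilution MIC, cells grown at MIC/2 were transferred into a new MIC assay after each 24 h incubation, for 20 passages. MIC was plotted against days to follow resistance development. Passaging controls were norfloxacin for S. aureus and colistin for E. coli.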"}, "Escherichia coli [26]": {"system": "Escherichia coli", "assay": "Antibacterial activity against Escherichia coli ATCC 25922 after 20 serial passages measured after 16 to 20 hrs by broth microdilution method", "type": "functional, organism-based", "outline": "as §5"}}, "note": "Active and inactive are the calls of the source. The rule behind the calls is not given here."}
{"molecule": "CCCCCCCCCN(CCCCCCCCC)C(=O)[C@@H](N)CCCCN.Cl.Cl", "values": [{"measurement": "Activity", "setting": "Staphylococcus aureus [1]", "value": 19.9, "unit": "log10CFU"}, {"measurement": "Activity", "setting": "Staphylococcus aureus [2]", "value": 18.6, "unit": "log10CFU"}, {"measurement": "selectivity ratio", "setting": "[3]", "value": 133}, {"measurement": "selectivity ratio", "setting": "[4]", "value": 66.5}, {"measurement": "Time", "setting": "Staphylococcus aureus [5]", "value": 0.5, "unit": "h"}, {"measurement": "Time", "setting": "Staphylococcus aureus [6]", "value": 120, "unit": "min"}, {"measurement": "Time", "setting": "Staphylococcus aureus [7]", "value": 6, "unit": "h"}, {"measurement": "Time", "setting": "Escherichia coli [8]", "value": 0.5, "unit": "h"}, {"measurement": "Time", "setting": "Escherichia coli [9]", "value": 1, "unit": "h"}, {"measurement": "Activity", "setting": "Staphylococcus aureus [10]", "value": 11.9, "unit": "log10CFU"}, {"measurement": "Activity", "setting": "Staphylococcus aureus [11]", "value": 11.5, "unit": "log10CFU"}, {"measurement": "Activity", "setting": "Staphylococcus aureus [12]", "value": 9.9, "unit": "log10CFU"}, {"measurement": "Activity", "setting": "Staphylococcus aureus [13]", "value": 7.9, "unit": "log10CFU"}, {"measurement": "Activity", "setting": "Staphylococcus aureus [14]", "value": 7.6, "unit": "log10CFU"}, {"measurement": "Activity", "setting": "Escherichia coli [15]", "value": 24.7, "unit": "log10CFU"}, {"measurement": "Activity", "setting": "Escherichia coli [16]", "value": 23.9, "unit": "log10CFU"}, {"measurement": "Activity", "setting": "Escherichia coli [17]", "value": 8.4, "unit": "log10CFU"}, {"measurement": "Activity", "setting": "Escherichia coli [18]", "value": 4.1, "unit": "log10CFU"}, {"measurement": "Activity", "setting": "Escherichia coli [19]", "value": 2.1, "unit": "log10CFU"}, {"measurement": "Activity", "setting": "Escherichia coli [20]", "value": "Active"}, {"measurement": "MBEC", "setting": "Staphylococcus aureus [21]", "value": 64, "unit": "µg/mL"}, {"measurement": "MBIC80", "setting": "Escherichia coli [22]", "value": 53.9, "unit": "µg/mL"}, {"measurement": "MBIC90", "setting": "Escherichia coli [22]", "value": 73.6, "unit": "µg/mL"}, {"measurement": "Ratio", "setting": "Escherichia coli [23]", "value": 64}, {"measurement": "Ratio", "setting": "Staphylococcus aureus [24]", "value": 64}, {"measurement": "Activity", "setting": "Staphylococcus aureus [25]", "value": "Active"}, {"measurement": "Activity", "setting": "Escherichia coli [26]", "value": "Active"}]}
